# Assay results: ChEMBL document CHEMBL3603766, “Structure-activity studies of Wnt/β-catenin inhibition in the Niclosamide chemotype: Identification of derivatives with improved drug exposure” (Bioorg Med Chem, 2015)
# The source made the active and inactive calls. The rule behind the calls is not given here.
# Assays:
# Mus musculus [1] = assay: AUClast in CD1 mouse assessed as niclosamide at 200 mg/kg, po; format: ADME, organism-based; set-up: dose 200 mg/kg, route oral, time 0 - last; details: in vivo
# How it was run: (§1)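 CD1 mice given prodrug orally as a solution in corn oil (20 mg/ml) at 200 mg/kg. Niclosamide in plasma quantified by LC/MS–MS, reported as ng/mL, mean ± SEM.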
# Mus musculus [2] = assay: Toxicity in NOD/SCID mouse assessed as change in body weight at 200 mg/kg, po administered 6 days a week for 3 weeks; format: organism-based; details: in vivo
# How it was run: (§2)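 NOD/SCID mice dosed orally with 200 mg/kg in corn oil, or corn oil vehicle, 6 days a week for 3 weeks. Observed throughout for side effects and behavior. Body weight taken on the first dosing day (week 0) and on the day after the last dose (week 3).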
# U2OS = assay: Inhibition of Wnt/beta-catenin in human U2OS cells assessed as internalization of frizzled-GFP at 12.5 uM after 6 hrs by confocal microscopic analysis; format: cell-based
# How it was run: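 U2OS cells stably expressing Frizzled1-GFP, plated 24 h, then exposed to 12.5 μM compound or DMSO for 6 h at 37 °C. Fixed with 4% paraformaldehyde and imaged by confocal microscopy (488 nm excitation). Punctate scored blind twice on a 0–5 scale against DMSO control.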
# Mus musculus [3] = assay: Cmax in CD1 mouse assessed as niclosamide at 200 mg/kg, po; format: ADME, organism-based; set-up: dose 200 mg/kg, route oral; details: in vivo; how it was run: as §1
# Mus musculus [4] = assay: Toxicity in NOD/SCID mouse assessed as change in behavior at 200 mg/kg, po administered 6 days a week for 3 weeks; format: organism-based; details: in vivo; how it was run: as §2
# HEK293 = assay: Inhibition of Wnt/beta-catenin in HEK293 cells assessed as inhibition of Wnt3A-stimulated TOPFlash activity after 8 hrs; format: cell-based; details: Homo sapiens, HEK293, 8 h
# How it was run: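 HEK293 cells stably carrying p8xTOPFlash and Renilla pRL-TK, seeded at 100% confluency. Cells given Wnt-3A conditioned medium (from L Wnt-3A cells) containing compound (0.04–10 μM) or DMSO for 8 h. Lysed and read by dual luciferase, firefly normalized to Renilla, Wnt3A+DMSO = 100%. IC50 fit, mean ± SEM, n ≥ 2.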
# Mus musculus [5] = assay: Clast in CD1 mouse assessed as niclosamide at 200 mg/kg, po; format: ADME, organism-based; details: in vivo; how it was run: as §1
# Mus musculus [6] = assay: Half life in CD1 mouse assessed as niclosamide at 200 mg/kg, po measured for 24 to 48 hrs; format: ADME, organism-based; details: in vivo; how it was run: as §1
# Plasma [7] = assay: Drug metabolism in CD1 mouse plasma assessed as niclosamide production at 200 mg/kg, po measured for 24 hrs by LC/MS-MS analysis; format: ADME, organism-based; details: in vivo; how it was run: as §1
# Mus musculus [8] = assay: Half life in CD1 mouse assessed as niclosamide at 200 mg/kg, po measured for 45 to 240 mins; format: ADME, organism-based; details: in vivo; how it was run: as §1
# Mus musculus [9] = assay: Tmax in CD1 mouse assessed as niclosamide at 200 mg/kg, po; format: ADME, organism-based; details: in vivo; how it was run: as §1
# Mus musculus [10] = assay: Tlast in CD1 mouse assessed as niclosamide at 200 mg/kg, po; format: ADME, organism-based; details: in vivo; how it was run: as §1
# HCT-116 [11] = assay: Cytotoxicity against human HCT116 cells assessed as growth inhibition after 72 hrs by MTS assay; format: functional, cell-based; details: HCT-116, 72 h
# How it was run: (§3)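 HCT116 colon cancer cells seeded at 5000 cells/well, exposed to compound at 0.04–10 μM for 72 h, then read by colorimetric MTS. Viability normalized to DMSO set at 100%. IC50 from curve fit, mean ± SEM, n = 3.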
# [12] = Total clearance in Sprague-Dawley rat at 2 mg/kg, iv; format: ADME, organism-based; details: in vivo
# Plasma [13] = assay: Drug uptake in plasma of CD1 mouse at 200 mg/kg, po by LC/MS-MS analysis; format: ADME, organism-based; details: in vivo
# How it was run: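 CD1 mice gavaged at 200 mg/kg with a solution (20 mg/ml) in 90% PEG 300 / 10% 1-methyl-2-pyrrolidinone. Blood sampled predose and at 0.25, 0.5, 1, 2, 4, 8 h. Plasma analyzed by LC/MS–MS, including for a potential active metabolite.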
# [14] = Oral bioavailability in Sprague-Dawley rat at 5 mg/kg; format: ADME, organism-based; details: in vivo
# [15] = Volume of distribution at steady state in Sprague-Dawley rat at 2 mg/kg, iv; format: ADME, organism-based; details: in vivo
# [16] = Cytotoxicity against human breast cancer cells assessed as growth inhibition after 72 hrs by Cell Titer Glo Assay; format: functional, cell-based; details: Cancer cell lines, pooled result: one value given for 7 cell lines, strains, targets or settings
# [17] = Distribution coefficient, log D of the compound at pH 7; format: physicochemical; details: octanol/water
# [18] = Lipophilicity, log P of the compound at pH <=4; format: physicochemical; details: octanol/water
# Plasma [19] = assay: Drug level in CD1 mouse plasma treated with DK-520 at 200 mg/kg, po measured for 24 hrs by LC/MS-MS analysis; format: ADME, organism-based; details: in vivo; how it was run: as §1
# HCT-116 [20] = assay: Cytotoxicity against human HCT116 cells assessed as growth inhibition up to 10 uM after 72 hrs by MTS assay; format: functional, cell-based; how it was run: as §3
# [21] = Half life in Sprague-Dawley rat at 2 mg/kg, iv; format: ADME, organism-based; details: in vivo
smiles,measurement,setting,value
CCCCCCCC(=O)Oc1ccc(Cl)cc1C(=O)Nc1ccc([N+](=O)[O-])cc1Cl,AUClast,Mus musculus [1],22400 ng·h/mL
same,Activity,Mus musculus [2],Non-toxic
same,inhibition,U2OS,Active
same,Cmax,Mus musculus [3],6100 ng/mL
same,Activity,Mus musculus [4],Non-toxic
same,IC50,HEK293,230 nM
same,Clast,Mus musculus [5],49 ng/mL
same,t1/2,Mus musculus [6],12.2 h
same,Drug metabolism,Plasma [7],metabolite_detected
same,t1/2,Mus musculus [8],0.69 h
same,Tmax,Mus musculus [9],0.75 h
same,Tlast,Mus musculus [10],72 h
same,IC50,HCT-116 [11],610 nM
O=C(Nc1ccc(F)cc1)c1cc(Cl)ccc1O,inhibition,U2OS,inactive
same,IC50,HEK293,3840 nM
CS(=O)(=O)c1ccc(NC(=O)c2cc(Cl)ccc2O)c(Cl)c1,inhibition,U2OS,inactive
same,IC50,HEK293,7660 nM
O=C(Nc1ccc([N+](=O)[O-])cc1Cl)c1cc(Cl)ccc1O [NICLOSAMIDE],inhibition,U2OS,Active
same,IC50,HEK293,340 nM
same,clearance,[12],20 mL/min/kg
same,Drug uptake,Plasma [13],Active
same,bioavailability,[14],10%
same,Vd,[15],0.9 L/kg
same,IC50,[16],130 nM
same,logD,[17],4.48
same,logP,[18],5.95
same,IC50,HCT-116 [11],450 nM
same,Drug metabolism,Plasma [19],metabolite_detected
CC(=O)Oc1ccc(Cl)cc1C(=O)Nc1ccc(C(F)(F)F)cc1Cl,inhibition,U2OS,Active
same,IC50,HEK293,320 nM
O=C(Nc1ccccc1Cl)c1cc(Cl)ccc1O,inhibition,U2OS,inactive
same,IC50,HEK293,3050 nM
O=c1oc2ccc(Cl)cc2c(=O)n1-c1ccc([N+](=O)[O-])cc1Cl,IC50,HEK293,370 nM
O=c1oc2ccc(Cl)cc2c(=O)n1-c1ccc(C(F)(F)F)cc1,inhibition,U2OS,Active
same,IC50,HEK293,320 nM
O=C(Nc1c(Cl)cccc1Cl)c1cc(Cl)ccc1O,inhibition,U2OS,inactive
same,growth inhibition (GI),HCT-116 [20],inactive
same,IC50,HEK293,> 12000 nM
O=C(Nc1cccc(Cl)c1)c1cc(Cl)ccc1O,inhibition,U2OS,Active
same,IC50,HEK293,1650 nM
O=C(Nc1ccc(F)c(Cl)c1)c1cc(Cl)ccc1O,inhibition,U2OS,Active
same,IC50,HEK293,1210 nM
O=C(Nc1cc(Cl)ccc1Cl)c1cc(Cl)ccc1O,inhibition,U2OS,Active
same,IC50,HEK293,750 nM
O=C(Nc1ccc(F)cc1Cl)c1cc(Cl)ccc1O,inhibition,U2OS,Active
same,IC50,HEK293,1410 nM
O=C(Nc1ccc(Cl)cc1)c1cc(Cl)ccc1O,inhibition,U2OS,Active
same,IC50,HEK293,1300 nM
O=C(NC(=O)c1cc(Cl)ccc1O)c1ccc(C(F)(F)F)cc1,inhibition,U2OS,inactive
same,IC50,HEK293,> 12000 nM
O=C(Nc1ccccc1)c1cc(Cl)ccc1O,inhibition,U2OS,inactive
same,IC50,HEK293,11800 nM
O=C(Nc1ccc(C(F)(F)F)cc1F)c1cc(Cl)ccc1O,inhibition,U2OS,Active
same,IC50,HEK293,550 nM
CCOC(=O)Oc1ccc(Cl)cc1C(=O)Nc1ccc(C(F)(F)F)cc1Cl,inhibition,U2OS,Active
same,IC50,HEK293,340 nM
same,IC50,HCT-116 [11],510 nM
O=C(Nc1ccc(C(F)(F)F)cc1Cl)c1cc(Cl)ccc1O,inhibition,U2OS,Active
same,IC50,HEK293,560 nM
same,clearance,[12],39 mL/min/kg
same,bioavailability,[14],15%
same,half-life,[21],3.7 h
same,Vd,[15],1.1 L/kg
same,IC50,HCT-116 [11],540 nM
NC(=O)c1ccc(NC(=O)c2cc(Cl)ccc2O)cc1,inhibition,U2OS,inactive
same,IC50,HEK293,> 12000 nM
O=C(Nc1cc(Cl)cc(Cl)c1)c1cc(Cl)ccc1O,inhibition,U2OS,Active
same,IC50,HEK293,700 nM
O=C(Nc1ccc(C(F)(F)F)cc1)c1cc(Cl)ccc1O,inhibition,U2OS,Active
same,IC50,HEK293,290 nM
same,IC50,HCT-116 [11],670 nM
O=C(Nc1ccc(F)cc1F)c1cc(Cl)ccc1O,inhibition,U2OS,inactive
same,IC50,HEK293,4020 nM
O=C(NCc1ccc(C(F)(F)F)cc1)c1cc(Cl)ccc1O,inhibition,U2OS,inactive
same,IC50,HEK293,15100 nM
O=C(Nc1c(F)cccc1F)c1cc(Cl)ccc1O,IC50,HEK293,> 12000 nM
O=S(=O)(Nc1ccc(C(F)(F)F)cc1Cl)c1cc(Cl)ccc1O,inhibition,U2OS,inactive
same,IC50,HEK293,2570 nM
O=c1oc2ccc(Cl)cc2c(=O)n1-c1ccc(C(F)(F)F)cc1Cl,inhibition,U2OS,Active
same,IC50,HEK293,330 nM
same,Drug uptake,Plasma [13],Active
same,IC50,HCT-116 [11],550 nM
O=C(Nc1ccc(Cl)c(Cl)c1)c1cc(Cl)ccc1O,inhibition,U2OS,Active
same,IC50,HEK293,730 nM
O=C(Nc1cccc(C(F)(F)F)c1)c1cc(Cl)ccc1O,inhibition,U2OS,Active
same,IC50,HEK293,890 nM
CC(=O)c1ccc(NC(=O)c2cc(Cl)ccc2O)cc1,inhibition,U2OS,inactive
same,IC50,HEK293,6420 nM
CN(C(=O)c1cc(Cl)ccc1O)c1ccc(C(F)(F)F)cc1,inhibition,U2OS,inactive
same,IC50,HEK293,> 12000 nM
O=C(c1ccccc1)c1ccc(NC(=O)c2cc(Cl)ccc2O)cc1,inhibition,U2OS,inactive
same,IC50,HEK293,15000 nM
O=C(Nc1ccc(Cl)cc1Cl)c1cc(Cl)ccc1O,inhibition,U2OS,Active
same,IC50,HEK293,420 nM
same,clearance,[12],27 mL/min/kg
same,bioavailability,[14],12%
same,half-life,[21],2.6 h
same,Vd,[15],0.3 L/kg
same,IC50,HCT-116 [11],1180 nM
O=C(Nc1cc(Cl)ccc1O)c1ccc([N+](=O)[O-])cc1,IC50,HEK293,> 12000 nM
O=C(Nc1ccc([N+](=O)[O-])cc1)c1cc(Cl)ccc1O,inhibition,U2OS,Active
same,IC50,HEK293,990 nM
O=C(Nc1ccccc1)c1ccc(NC(=O)c2cc(Cl)ccc2O)cc1,inhibition,U2OS,inactive
same,IC50,HEK293,32900 nM
